From ChEMBL document CHEMBL1153184, “Drug design and synthesis of a novel kappa opioid receptor agonist with an oxabicyclo[2.2.2]octane skeleton and its pharmacology” (Bioorg Med Chem Lett, 2010)
Calls of active or inactive are those of the source. The rule behind the calls is not given here.

What was measured:
[1] = Displacement of [3H]NTI from guinea pig forebrain delta opioid receptor; set-up: species or system Cavia porcellus
Outline: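 Radioligand competition binding in duplicate on guinea-pig brain homogenate. Cerebellum was used for κ and forebrain for μ and δ. The μ tracer was [³H]DAMGO, δ was [³H]NTI and κ was [³H]U-69,593. Affinity was expressed as Ki.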

Mus musculus [2] = assay: Antinociceptive activity in sc dosed mouse assessed as inhibition of acetic acid-induced writhing response at 0.03 mg/kg in presence of 3 mg/kg delta opioid receptor antagonist NTI; type: functional, organism-based
[3] = target: Kappa-type opioid receptor (Cavia porcellus, UniProt P41144); assay: Displacement of [3H]U69593 from guinea pig cerebellum kappa opioid receptor; type: tissue-based
Outline: (§1)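 Radioligand competition binding in duplicate on guinea-pig brain homogenate. Cerebellum was used for κ and forebrain for μ and δ. Affinity was expressed as Ki.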

Mus musculus [4] = assay: Antinociceptive activity in sc dosed mouse assessed as inhibition of acetic acid-induced writhing response; type: functional
Mu-type opioid receptor = Mu-type opioid receptor (Cavia porcellus, UniProt P97266); assay: Displacement of [3H]DAMGO from guinea pig forebrain mu opioid receptor; outline: as §1
Mus musculus [5] = assay: Antinociceptive activity in sc dosed mouse assessed as inhibition of acetic acid-induced writhing response at 0.03 mg/kg in presence of 20 mg/kg kappa opioid receptor antagonist nor-BNI; type: functional, organism-based
Mus musculus [6] = assay: Antinociceptive activity in sc dosed mouse assessed as inhibition of acetic acid-induced writhing response at 0.03 mg/kg in presence of 0.3 mg/kg mu opioid receptor antagonist naloxone; type: functional, organism-based

Mu-type opioid receptor, sequence (P97266 whole entry): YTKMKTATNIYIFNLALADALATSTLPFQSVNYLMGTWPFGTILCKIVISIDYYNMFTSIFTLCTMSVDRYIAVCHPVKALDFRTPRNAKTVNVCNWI
Kappa-type opioid receptor, sequence (P41144 whole entry): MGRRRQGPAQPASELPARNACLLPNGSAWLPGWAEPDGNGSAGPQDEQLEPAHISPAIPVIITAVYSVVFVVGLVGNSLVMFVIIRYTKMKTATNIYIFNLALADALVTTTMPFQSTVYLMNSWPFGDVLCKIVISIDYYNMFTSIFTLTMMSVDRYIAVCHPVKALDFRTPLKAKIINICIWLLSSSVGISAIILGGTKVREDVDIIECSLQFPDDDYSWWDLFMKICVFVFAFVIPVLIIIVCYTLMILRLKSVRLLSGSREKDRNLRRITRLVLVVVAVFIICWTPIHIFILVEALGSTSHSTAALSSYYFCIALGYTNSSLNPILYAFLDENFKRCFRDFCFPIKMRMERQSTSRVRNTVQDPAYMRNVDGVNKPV

Row | Structure (SMILES) | Ki [1] [nM] | Activity (Mus musculus [2]) | Ki [3] [nM] | Activity (Mus musculus [4]) | ED50 (Mus musculus [4]) [µg/kg] | Ki (Mu-type opioid receptor) [nM] | Activity (Mus musculus [5]) | Activity (Mus musculus [6])
1 | O=C1CC[C@@]2(O)[C@H]3Cc4ccc(O)c5c4[C@@]2(CCN3CC2CC2)[C@H]1O5 [NALTREXONE] | 20.7 |  |  |  |  |  |  | 
2 | O=C(Nc1ccccc1)[C@H]1O[C@@]23CC[C@]1(O)[C@@H]1Oc4c(O)ccc5c4[C@@]12CCN(CC1CC1)[C@@H]3C5 | 2.73 | Active | 0.111 | Dose-dependent effect | 6.3 | 0.212 | inactive | Active
3 | O=C(Nc1ccccc1)[C@@H]1O[C@@]23CC[C@@]1(O)[C@@H]1Oc4c(O)ccc5c4[C@@]12CCN(CC1CC1)[C@@H]3C5 | 3.23 |  | 0.152 |  |  | 0.205 |  | 
4 | CN(C(=O)/C=C/c1ccco1)[C@@H]1CC[C@@]2(O)[C@H]3Cc4ccc(O)c5c4[C@@]2(CCN3CC2CC2)[C@H]1O5 | 96.5 |  | 0.225 |  |  | 0.582 |  | 
